Data: ChEMBL document CHEMBL3272061, “Experiments of synthesis of dl-camptothecin. 4. Synthesis and antileukemic activity of dl-camptothecin analogues” (J Med Chem, 1976)
The source made the active and inactive calls. The rule behind the calls is not given here.

How the values were obtained:
[1] = system: L1210; test: Antileukemic activity against mouse L1210 cells allografted in BDF1 mouse assessed as host survival at 5.74 umol/kg, ip after 30 days; format: functional, organism-based
In short: (§1)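 BDF1 mice, 5 weeks old, were inoculated ip with 5×10^5 L1210 cells in 0.1 ml saline. Test groups were 4 male and 4 female mice; controls were 5 male and 5 female. Insoluble compounds were suspended in vehicle. Dosing was ip, either once on the day after inoculation or daily for 5 days. Read-out was increase in life span over controls. Mice alive beyond 30 days were counted as 30 days and scored as survivors.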

[2] = system: L1210; test: Antileukemic activity against mouse L1210 cells allografted in BDF1 mouse assessed as host survival at 139 umol/kg, ip after 30 days; format: functional, organism-based; in short: as §1
[3] = system: L1210; test: Antileukemic activity against mouse L1210 cells allografted in BDF1 mouse assessed as host survival at 5.21 umol/kg, ip after 30 days; format: functional, organism-based; in short: as §1
[4] = system: L1210; test: Antileukemic activity against mouse L1210 cells allografted in BDF1 mouse assessed as host survival at 27.8 umol/kg, ip after 30 days; format: functional, organism-based; in short: as §1
[5] = system: L1210; test: Antileukemic activity against mouse L1210 cells allografted in BDF1 mouse assessed as host survival at 278 umol/kg, ip after 30 days; format: functional, organism-based; in short: as §1
[6] = system: L1210; test: Antileukemic activity against mouse L1210 cells allografted in BDF1 mouse assessed as host survival at 1.11 umol/kg, ip qd for 5 days measured after 30 days; format: functional, organism-based; in short: as §1
[7] = system: L1210; test: Antileukemic activity against mouse L1210 cells allografted in BDF1 mouse assessed as host survival at 5.56 umol/kg, ip qd for 5 days measured after 30 days; format: functional, organism-based; in short: as §1
[8] = system: L1210; test: Antileukemic activity against mouse L1210 cells allografted in BDF1 mouse assessed as host survival at 13.8 umol/kg, ip qd for 5 days measured after 30 days; format: functional, organism-based; in short: as §1
[9] = system: L1210; test: Antileukemic activity against mouse L1210 cells allografted in BDF1 mouse assessed as host survival at 1.11 umol/kg, sc qd for 5 days measured after 30 days; format: functional, organism-based
[10] = system: L1210; test: Antileukemic activity against mouse L1210 cells allografted in BDF1 mouse assessed as host survival at 5.56 umol/kg, sc qd for 5 days measured after 30 days; format: functional, organism-based
[11] = system: L1210; test: Antileukemic activity against mouse L1210 cells allografted in BDF1 mouse assessed as host survival at 13.8 umol/kg, sc qd for 5 days measured after 30 days; format: functional, organism-based
[12] = system: L1210; test: Antileukemic activity against mouse L1210 cells allografted in BDF1 mouse assessed as host survival at 27.8 umol/kg, sc qd for 5 days measured after 30 days; format: functional, organism-based
[13] = system: L1210; test: Antileukemic activity against mouse L1210 cells allografted in BDF1 mouse assessed as host survival at 5.56 umol/kg, po qd for 4 days measured after 30 days; format: functional, organism-based
[14] = system: L1210; test: Antileukemic activity against mouse L1210 cells allografted in BDF1 mouse assessed as host survival at 13.8 umol/kg, po qd for 4 days measured after 30 days; format: functional, organism-based
[15] = system: L1210; test: Antileukemic activity against mouse L1210 cells allografted in BDF1 mouse assessed as host survival at 27.8 umol/kg, po qd for 4 days measured after 30 days; format: functional, organism-based
[16] = system: L1210; test: Antileukemic activity against mouse L1210 cells allografted in BDF1 mouse assessed as host survival at 1 umol/kg, ip qd for 5 days measured after 30 days; format: functional, organism-based; in short: as §1
[17] = system: L1210; test: Antileukemic activity against mouse L1210 cells allografted in BDF1 mouse assessed as host survival at 5 umol/kg, ip qd for 5 days measured after 30 days; format: functional, organism-based; in short: as §1
[18] = system: L1210; test: Antileukemic activity against mouse L1210 cells allografted in BDF1 mouse assessed as host survival at 12.5 umol/kg, ip qd for 5 days measured after 30 days; format: functional, organism-based; in short: as §1
[19] = system: L1210; test: Antileukemic activity against mouse L1210 cells allografted in BDF1 mouse assessed as host survival at 1 umol/kg, sc qd for 5 days measured after 30 days; format: functional, organism-based
[20] = system: L1210; test: Antileukemic activity against mouse L1210 cells allografted in BDF1 mouse assessed as host survival at 5 umol/kg, sc qd for 5 days measured after 30 days; format: functional, organism-based
[21] = system: L1210; test: Antileukemic activity against mouse L1210 cells allografted in BDF1 mouse assessed as host survival at 25 umol/kg, sc qd for 5 days measured after 30 days; format: functional, organism-based
[22] = system: L1210; test: Antileukemic activity against mouse L1210 cells allografted in BDF1 mouse assessed as host survival at 5 umol/kg, po qd for 5 days measured after 30 days; format: functional, organism-based
[23] = system: L1210; test: Antileukemic activity against mouse L1210 cells allografted in BDF1 mouse assessed as host survival at 12.5 umol/kg, po qd for 5 days measured after 30 days; format: functional, organism-based
[24] = system: L1210; test: Antileukemic activity against mouse L1210 cells allografted in BDF1 mouse assessed as host survival at 25 umol/kg, po qd for 4 days measured after 30 days; format: functional, organism-based
[25] = system: L1210; test: Antileukemic activity against mouse L1210 cells allografted in BDF1 mouse assessed as host survival at 65.8 umol/kg, ip after 30 days; format: functional, organism-based; in short: as §1
[26] = system: L1210; test: Antileukemic activity against mouse L1210 cells allografted in BDF1 mouse assessed as host survival at 132 umol/kg, ip after 30 days; format: functional, organism-based; in short: as §1
[27] = system: L1210; test: Antileukemic activity against mouse L1210 cells allografted in BDF1 mouse assessed as host survival at 5.56 umol/kg, ip after 30 days; format: functional, organism-based; in short: as §1
[28] = Solubility of the compound; format: physicochemical
[29] = system: L1210; test: Antileukemic activity against mouse L1210 cells allografted in BDF1 mouse assessed as increase in life span of host at 26.3 umol/kg, ip relative to control; format: functional
In short: (§2)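 BDF1 mice, 5 weeks old, were inoculated ip with 5×10^5 L1210 cells; test groups had 4 males and 4 females, controls 5 males and 5 females. A single ip dose was given on the day after inoculation, as a suspension in vehicle for the insoluble compounds. Read-out was increase in life span over controls, with survivors past 30 days counted as 30 days.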

[30] = system: L1210; test: Antileukemic activity against mouse L1210 cells allografted in BDF1 mouse assessed as increase in life span of host at 65.8 umol/kg, ip relative to control; format: functional; in short: as §2
[31] = system: L1210; test: Antileukemic activity against mouse L1210 cells allografted in BDF1 mouse assessed as increase in life span of host at 132 umol/kg, ip relative to control; format: functional; in short: as §1
[32] = system: L1210; test: Antileukemic activity against mouse L1210 cells allografted in BDF1 mouse assessed as increase in life span of host at 5.56 umol/kg, ip relative to control; format: functional; in short: as §2
[33] = system: L1210; test: Antileukemic activity against mouse L1210 cells allografted in BDF1 mouse assessed as increase in life span of host at 27.8 umol/kg, ip relative to control; format: functional; in short: as §2
[34] = system: L1210; test: Antileukemic activity against mouse L1210 cells allografted in BDF1 mouse assessed as host survival at 5.58 umol/kg, ip after 30 days; format: functional, organism-based; conditions: 5.56 umol/kg, in the assay text read “5.56 umol/kg” for “5.58 umol/kg”
In short: (§3)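 BDF1 mice, 5 weeks old; test groups four males + four females, controls five + five. 5×10^5 L1210 cells in 0.1 ml saline given ip. Compound, suspended in suspending vehicle (sodium salt dissolved), injected ip once on the day after inoculation. Survival followed to 30 days; mice surviving beyond 30 days counted as 30 days and scored as survivor fraction; activity as increased life span over controls.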

[35] = system: L1210; test: Antileukemic activity against mouse L1210 cells allografted in BDF1 mouse assessed as host survival at 69.4 umol/kg, ip after 30 days; format: functional, organism-based; in short: as §3
[36] = system: L1210; test: Antileukemic activity against mouse L1210 cells allografted in BDF1 mouse assessed as increase in life span of host at 69.4 umol/kg, ip relative to control; format: functional; in short: as §2
[37] = system: L1210; test: Antileukemic activity against mouse L1210 cells allografted in BDF1 mouse assessed as increase in life span of host at 139 umol/kg, ip relative to control; format: functional; in short: as §1

With `C=CCC1(O)C(=O)OCc2c1cc1n(c2=O)Cc2cc3ccccc3nc2-1` (racemic) the Activity [1] was “inactive”, the Activity [2] was “inactive” and the Activity [3] was “inactive”. The Activity [4] was “inactive”, the Activity [5] was “inactive” and the Activity [6] was “inactive”. For the same compound, the Activity [7] was “inactive”, the Activity [8] was “inactive” and the Activity [9] was “inactive”. For the same compound, the Activity [10] was “inactive”, the Activity [11] was “inactive” and the Activity [12] was “inactive”. For the same compound, the Activity [13] was “inactive”, the Activity [14] was “inactive” and the Activity [15] was “inactive”.

For `C=CCC1(O)C(=O)OCc2c1cc1n(c2=O)Cc2cc3ccccc3nc2-1` (stereo not given), the Activity [16] was “inactive”, the Activity [17] was “inactive” and the Activity [18] was “inactive”. The Activity [19] was “inactive”, the Activity [20] was “inactive” and the Activity [21] was “inactive”. The Activity [22] was “inactive”, the Activity [23] was “inactive” and the Activity [24] was “inactive”.

With `CCC1(O)C(=O)OCc2c1cc1n(c2=O)CC2Cc3ccccc3N(C=O)C12` (mixture of isomers) the Activity [25] was “inactive”, the Activity [26] was “inactive” and the Activity [27] was “inactive”. The solubility [28] was “Insoluble”, the ILS at 26.3 µmol/kg [29] was -6% and the ILS at 65.8 µmol/kg [30] was -9%. It also gave an ILS at 132 µmol/kg [31] of -3%, an ILS at 5.56 µmol/kg [32] of 34% and an ILS at 27.8 µmol/kg [33] of over 244%.

In the case of `CCC1(CC)C(=O)OCc2c1cc1n(c2=O)Cc2cc3ccccc3nc2-1`, the Activity [2] is reported as “inactive”, the Activity [34] is reported as “inactive” and the solubility [28] is reported as “Insoluble”. For the same compound, the Activity [4] was “inactive”, the Activity [35] was “inactive” and the ILS at 69.4 µmol/kg [36] was 5%. The ILS at 139 µmol/kg [37] was -11%.
